Test results: article PMC4931877 (The Journal of Pharmacology and Experimental Therapeutics, 2016)

Experiments:
[1] = MAD study plasma pharmacokinetics; type: in vivo, human; settings: for half-life / concentration at 24 h / Cmax: human, plasma, oral; for concentration at 24 h: C24 GM (CV%); for Cmax: Cmax GM (CV%)
Summary of the method: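 EDTA plasma was sampled at 0–24 h postdose on days 1 and 14, intensively on day 28, and at trough on days 5–25. Drug was measured by validated LC-MS/MS. Parameters are noncompartmental, with trapezoidal and log-trapezoidal AUC. Half-life is ln2/k from a least-squares terminal slope on days 14 and 28.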

CYP3A4 = CYP3A4 (Homo sapiens, UniProt P08684); experiment: Plasma 4βHC biomarker of CYP3A4 in the MAD study; type: in vivo; settings: any treatment cohort of the MAD study
Summary of the method: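 During once-daily multiple dosing, plasma 4β-hydroxycholesterol was quantified by validated LC-MS/MS (LLOQ 2 ng/ml for 50 μl plasma). 4α-Hydroxycholesterol and total cholesterol were measured as normalisation factors.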

[2] = SAD study plasma pharmacokinetics; type: in vivo, human; settings: for Cmax / AUC(0-t) / AUC(0-inf) / half-life: human, plasma, oral; for Cmax: Cmax GM (CV%); for AUC(0-t): AUC0–t GM (CV%); for AUC(0-inf): AUC0–∞ GM (CV%)
Summary of the method: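 Young subjects (8 per panel, 3:1 active:placebo) received single oral 10–1200 mg doses as solution or capsule; elderly subjects received 900 mg. Panel 4 was dosed fasted, after a high-fat meal, or 2 h after 40 mg famotidine. Plasma drug was measured by validated LC-MS/MS with noncompartmental analysis.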

[3] = SAD study CSF pharmacokinetics; type: in vivo, human
Summary of the method: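 In panel 9, 15 healthy subjects received a single 900-mg dose or placebo (2:1) in the fasted state. CSF was drawn by lumbar cannulation at −1, 0, 2, 4, 6, 8, 12, 15, 18 and 24 h postdose, using polypropylene ware and a pump without a filter. Samples were stored at −80°C, and drug was measured by validated LC-MS/MS.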

brain Aβ42 = system: brain Aβ42; parameters: species or system human; settings: single 900-mg dose
[4] = system: plasma Aβ40, Aβ42, and total Aβ; experiment: MAD study pharmacodynamic effects on plasma Aβ; type: in vivo, human
Summary of the method: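 Healthy volunteers were dosed once daily at 50, 100 or 200 mg for up to 28 days. EDTA plasma was stored at −80°C. Aβ40 and Aβ42 were measured by Luminex duplex immunoassay (LLOQ 30 and 3 pg/ml) and total Aβ by MSD (LLOQ 50 pg/ml), in duplicate. Values are % change from baseline, analysed by repeated-measures ANCOVA.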

[5] = system: plasma Aβ40, Aβ42, and total Aβ; experiment: SAD study pharmacodynamic effects on plasma Aβ; type: in vivo, human
Summary of the method: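 Single oral doses of 10–1200 mg were given as solution or capsule. Blood tubes were inverted and iced, then centrifuged within 30 min at room temperature for 15 min at about 1000g. Plasma was stored at −80°C. Aβ40 and Aβ42 were measured by Luminex duplex immunoassay and total Aβ by MSD, in duplicate.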

[6] = system: brain and CSF Aβ42 and Aβ40; settings: rats; ref Toyn et al., 2016; cited from earlier work
[7] = 50 mg, MAD panel 1, 50 mg once daily, day 1
[8] = 50 mg, MAD panel 1, 50 mg once daily, day 14
[9] = 50 mg, MAD panel 1, 50 mg once daily, day 28
[10] = SAD panel 4, 2 hours after 40 mg famotidine
[11] = both, 300 mg, SAD panel 4, 300 mg, fasted
[12] = both, 900 mg, SAD panel 8, 900 mg, elderly

Chain of CYP3A4 (P08684 whole entry): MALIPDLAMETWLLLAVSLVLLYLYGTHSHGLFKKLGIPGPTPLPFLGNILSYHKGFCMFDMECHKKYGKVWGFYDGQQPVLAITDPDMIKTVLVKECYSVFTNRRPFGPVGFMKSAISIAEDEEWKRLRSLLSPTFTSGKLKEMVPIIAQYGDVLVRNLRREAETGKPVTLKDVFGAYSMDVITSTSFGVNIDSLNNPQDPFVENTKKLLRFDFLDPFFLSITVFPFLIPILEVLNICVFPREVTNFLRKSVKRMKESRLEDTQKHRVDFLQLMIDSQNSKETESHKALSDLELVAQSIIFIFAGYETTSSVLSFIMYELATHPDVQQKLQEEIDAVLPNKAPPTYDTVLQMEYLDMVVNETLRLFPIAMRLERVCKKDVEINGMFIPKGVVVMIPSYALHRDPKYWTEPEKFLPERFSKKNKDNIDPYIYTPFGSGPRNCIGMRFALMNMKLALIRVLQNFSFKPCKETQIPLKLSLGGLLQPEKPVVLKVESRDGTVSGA

CNc1nc(Nc2ccc(-n3cnc(C)n3)c(OC)c2)nc2c1CC[C@H]2c1ccc(F)cc1 [BMS-932481, (S)-7-(4-fluorophenyl)-N2-(3-methoxy-4-(3-methyl-1H-1,2,4-triazol-1-yl)phenyl)-N4-methyl-6,7-dihydro-5H-cyclopenta[d]pyrimidine-2,4-diamine]
steady state achieved ([1]; MAD 50- and 100-mg dose groups): ≤ 14 days
dose proportionality of plasma exposure ([1]; MAD day 14): greater than dose proportionality
slope for AUCτ versus dose ([1]; MAD day 14, 95% CI, 1.03–1.88, r^2 = 0.81): 1.46
slope for Cmax versus dose ([1]; MAD day 14, 95% CI, 1.06–1.67, r^2 = 0.9): 1.36
dose proportionality of plasma exposure ([1]; first dose (day 1) of multiple-dose administrations, 50 to 200 mg): dose proportional
half-life ([1]; 50 mg): 1440 min
concentration at 24 h [1, 7]: 47 ng/mL
concentration at 24 h [1, 8]: 204 ng/mL
concentration at 24 h [1, 9]: 165 ng/mL
Cmax [1, 7]: 134 ng/mL
Cmax [1, 8]: 323 ng/mL
Cmax [1, 9]: 293 ng/mL
half-life ([1]; 100 mg): 1740 min
concentration at 24 h ([1]; 100 mg, MAD panel 2, 100 mg once daily, day 1): 87 ng/mL
half-life ([1]; 200 mg): 2220 min
concentration at 24 h ([1]; 200 mg, MAD panel 3, 200 mg once daily, day 1): 220 ng/mL
accumulation after multiple dosing ([1]; multiple dosing): approximately 3 fold
changes in 4βHC levels (CYP3A4): no significant changes
higher Cmax in elderly than normal healthy young ([2]; 900 mg single dose, range 3.4–4.3): 3.8 fold
Between-subjects variability ([2]; SAD): 27%–83
increase of AUC with famotidine (change in gastric pH) [2, 10]: approximately 15%
increase of Cmax with famotidine (change in gastric pH) [2, 10]: 60%
Cmax ([2]; both, 10 mg, SAD panel 1, 10 mg single dose): 11 ng/mL
Cmax ([2]; both, 30 mg, SAD panel 2, 30 mg single dose): 49 ng/mL
AUC(0-t) [2, 11]: 8570 ng·h/mL
AUC(0-inf) [2, 11]: 8750 ng·h/mL
Cmax [2, 11]: 325 ng/mL
half-life ([2]; both, 300 mg, t1/2 Mean (S.D.), SAD panel 4, 300 mg, fasted): 1200 min
AUC(0-t) [2, 12]: 134000 ng·h/mL
AUC(0-inf) [2, 12]: 156000 ng·h/mL
Cmax [2, 12]: 2870 ng/mL
half-life ([2]; both, mean terminal half-life, SAD, healthy young participants): 960 to 1920 min
AUC(0-t) ([2]; 900 mg, SAD panel 9, 900 mg): 42600 ng·h/mL
Cmax ([2]; 900 mg, SAD panel 9, 900 mg): 876 ng/mL
half-life ([2]; 900 mg, t1/2 Mean (S.D.), SAD panel 9, 900 mg): 1920 min
dose proportionality of plasma exposure ([2]; single dose, 10 to 1200 mg, healthy young volunteers): dose proportional
Tmax Median (Minimum–Maximum) ([3]; SAD panel 9, 900 mg): 6 (4–18) h
AUC(0-t) ([3]; human, oral, 900 mg): 97 ng·h/mL
Cmax ([3]; human, oral, 900 mg): 6.5 ng/mL
Kp ([3]; human, oral, 900 mg): < 0.01
Tmax ([3]; human, oral, 900 mg): 6 h
projected reduction of CSF Aβ42 from baseline (brain Aβ42): ≥ 50%
decrease of plasma Aβ40 levels ([4]; MAD 50-mg dose, up to): 40%–50
plasma Aβ42 during the dosing period ([4]; MAD 100- and 200-mg cohorts): below the limit of quantitation
reduction of plasma Aβ42 levels ([4]; MAD 200-mg cohort, day 35 (11 days after the last dose)): 46%
change in plasma total Aβ ([4]; multiple dose cohorts): No changes
effect on plasma Aβ42 and Aβ40 ([4]; multiple-dose administrations): dose-dependently decreased
change in plasma total Aβ ([5]; single dose cohorts): No changes
effect on plasma Aβ42 and Aβ40 ([5]; single-dose): dose-dependently decreased
Aβ42 and Aβ40 lowering in both the brain and CSF [6]: dose-dependent
